Results: ChEMBL document CHEMBL3352338, “Development and biological evaluation of potent and selective c-KIT(D816V) inhibitors” (J Med Chem, 2014)

Experiments:
[1] = Cell cycle arrest in human HMC-1.2 cells assessed as accumulation at sub-G1 phase after 24 hrs by flow cytometric analysis; format: functional, cell-based
Method in brief: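 HMC-1.2 cells exposed to increasing concentrations for 24 h; cell cycle distribution (SubG1/G1 fraction) measured by flow cytometry.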

[2] = Induction of apoptosis in human HMC-1.2 cells assessed as apoptotic cells at 1 uM after 48 hrs by TUNEL staining (reference value: 0.849%); format: functional
[3] = Induction of apoptosis in human HMC-1.2 cells assessed as apoptotic cells at 5 uM after 48 hrs by TUNEL staining (reference value: 0.849%); format: functional
[4] = Induction of apoptosis in human HMC-1.2 cells assessed as apoptotic cells at 0.1 uM after 48 hrs by TUNEL staining (reference value: 0.849%); format: functional

Q: For COc1ccc(-c2cnc3[nH]cc(-c4ccc(OC)c(OC)c4)c3c2)cc1OC, which inhibition [1] is on record?
A: Its inhibition is “Dose-dependent effect”.

Q: And the Activity [2]?
A: The Activity was 13.3%.

Q: And the Activity [3]?
A: Its Activity is 69.9%.

Q: And the Activity [4]?
A: Its Activity is 0.732%.
